Test results published in ChEMBL document CHEMBL1139894, “Withanolides with phytotoxic activity from Jaborosa caulescens var. caulescens and J. caulescens var. bipinnatifida 1” (2007).

Legend:
Format in all cases: functional
Lactuca sativa [1] = experiment: Phytotoxic activity against Latuca sativa assessed as radicle length elongation at 15 ppm
Outline: (§1)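 Radicle length of treated seedlings was compared with untreated controls and reported as the percentage difference from the control, which is set to zero. Negative values mean inhibition and positive values mean stimulation. Germination and root length were also compared between treated and control seeds using Student's t-test (p < 0.05).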

Lactuca sativa [2] = experiment: Phytotoxic activity against Latuca sativa assessed as radicle length elongation at 400 ppm; outline: as §1
Avena sativa [3] = experiment: Phytotoxic activity against Avena sativa assessed as radicle length elongation at 150 ppm; outline: as §1
Avena sativa [4] = experiment: Phytotoxic activity against Avena sativa assessed as radicle length elongation at 400 ppm; outline: as §1
Lactuca sativa [5] = experiment: Phytotoxic activity against Latuca sativa assessed as radicle length elongation at 150 ppm; outline: as §1
Avena sativa [6] = experiment: Phytotoxic activity against Avena sativa assessed as radicle length elongation at 15 ppm; outline: as §1

SMILES	Activity (Lactuca sativa [1]) [%]	Activity (Lactuca sativa [2]) [%]	Activity (Avena sativa [3]) [%]	Activity (Avena sativa [4]) [%]	Activity (Lactuca sativa [5]) [%]	Activity (Avena sativa [6]) [%]
CCO[C@@]12C[C@H]3[C@@H](C[C@@H](O)[C@@]4(Cl)CC=CC(=O)[C@]34C)[C@@H]3CC[C@@](O)([C@H](C)[C@@H]([C@@H]4OC(=O)C(C)=C4C)O1)[C@]32C [12-O-ETHYLJABOROSALACTONE 42]	2.7	-65.1	-11.2	-32.2	-25.7	3.5
CO[C@@]12C[C@H]3[C@@H](C[C@H]4O[C@]45CC=CC(=O)[C@]35C)[C@@H]3CC[C@@](O)([C@@H]([C@H]4CC(C)=C(C)C(=O)O4)CO1)[C@]32C [12-O-METHYLJABOROSALACTONE 38]	-8.7	-74.7	1.5	-24.5	-22.7	15.3
CC1=C(C)C(=O)O[C@@H]([C@H]2CO[C@@]3(O)C[C@H]4[C@@H](C[C@H]5O[C@]56CC=CC(=O)[C@]46C)[C@@H]4CC[C@]2(O)[C@]43C)C1 [JABOROSALACTONE]	-1.6	-58.6	2.4	-36.5	-46.2	-13.9
CC1=C(C)[C@H]([C@H]2O[C@@]3(O)C[C@H]4[C@@H](C[C@@H](O)[C@@]5(O)CC=CC(=O)[C@]45C)[C@@H]4CC[C@@](O)([C@@H]2C)[C@]43C)OC1=O [JABOROTETROL]	-3.9	-4	2.7	-5.9	-5.5	-10.2
CC1=C(C)[C@H]([C@H]2O[C@@]3(O)C[C@H]4[C@@H](C[C@H]5O[C@]56CC=CC(=O)[C@]46C)[C@@H]4CC[C@@](O)([C@@H]2C)[C@]43C)OC1=O [TRECHONOLIDE A]	3.7	2.5	-11.7	4	-8.4	2.5
